Results taken from publication PMC3834432 (Toxicological Research, 2012).

Assay: Micro-SPECT/CT imaging
Format: in vivo
Details: normal female ICR mice; 37 MBq i.v.; SPECT image at 30 min post injection
How it was run: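 Female ICR mice, obtained at 7 weeks old from a specific pathogen-free colony, were held three weeks for quarantine and adaptation. Housing was 23 ± 2 °C, 50 ± 5% humidity, 12 h light/dark, with diet and water ad libitum. Under 2% isoflurane, lying prone, mice were imaged on a small-animal SPECT/CT with a single-pinhole high-sensitivity mouse collimator.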

Substance | Blood clearance (SPECT image, words) | Excretion / clearance from the body (SPECT image, words)
Gly-Gly- Gly-Gly-Gly [^99mTc-tricarbonyl-Gly(5)] | fast blood clearance | 
Gly-Gly-Gly [^99mTc-tricarbonyl-Gly(3)] | fast blood clearances | good clearance property in vivo
